Laboratory results reported in ChEMBL document CHEMBL5032492, “Aminoalkoxycarbonyloxymethyl Ether Prodrugs with a pH-Triggered Release Mechanism: A Case Study Improving the Solubility, Bioavailability, and Efficacy of Antimalarial 4(1H)-Quinolones with Single Dose Cures” (J Med Chem, 2021).
Converted amounts (≈) assume the structure as drawn. The source made the active and inactive calls. The calls are words filed in the database; no cut-off is given here.

What was measured:
Plasmodium falciparum [1] = assay: (§1) Antimalarial activity against chloroquine and pyrimethamine resistant Plasmodium falciparum W2 infected in human erythrocytes assessed as reduction in parasite growth incubated for 48 hrs followed by addition of [3H]-hypoxanthine and measured after 24 hrs by Topcount liquid scintillation counting method; type: functional, organism-based; details: W2, Erythrocyte
Plasmodium falciparum [2] = assay: as §1, with “chloroquine, pyrimethamine, mefloquine” for “chloroquine”, “atovaquone-” for “pyrimethamine”, “TM90-C2B” for “W2”; type: functional, organism-based; details: Erythrocyte
[3] = Aqueous solubility of compound at pH 2.4; details: buffer
[4] = Solubility of the compound in 0.5% hydroxyethylcellulose
Plasmodium berghei [5] = assay: (§2) In vivo antimalarial activity against blood stage Plasmodium berghei transfected with GFP infected in BALB/c mouse assessed as supression of parasitemia at 10 mg/kg, po administered once daily starting from day 3 to 5 post infection and measured at day 6 by Giemsa staining based flow cytometric analysis relative to control; type: functional
Outline: (§3)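 Female BALB/c mice, 4–6 weeks old, five per group, were infected intraperitoneally with 2 × 10^6 P. berghei-GFP-infected red cells. Oral doses of 10 or 50 mg/kg in 0.5% aqueous HEC were given once daily on days 3–5 PI; prodrugs were suspended about 1 min before dosing. Parasitemia was measured by flow cytometry and Giemsa smears. Day-6 percent suppression was calculated versus untreated controls, with Welch-corrected t test.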

Plasmodium berghei [6] = assay: as §2, with “50” for “10”; type: functional; outline: as §3
[7] = Toxicity in BALB/c mouse infected with blood stage Plasmodium berghei assessed as weight loss at up to at 50 mg/kg, po administered once daily starting from day 3 to 5 post infection and measured on day 6; type: organism-based; details: in vivo
Outline: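 P. berghei-infected BALB/c mice were dosed orally once daily on days 3–5 PI in 0.5% aqueous HEC, at doses up to 50 mg/kg. Body weight of treated animals was monitored for loss.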

[8] = Aqueous solubility of compound at pH 7.4; type: physicochemical; details: buffer
Plasmodium berghei [9] = assay: as §2, with “administered as single dose on” for “administered once daily starting from day”, “3 days” for “3 to 5”, “measured on” for “measured at”; type: functional
Outline: (§4)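 Female BALB/c mice, 4–6 weeks old, five per dose group, were infected intraperitoneally with 2 × 10^6 P. berghei-GFP-infected red cells. Each received one oral dose on day 3 PI in 0.5% aqueous HEC; doses ranged 0.01–10 mg/kg. Parasitemia was measured from tail blood by flow cytometry and Giemsa smears. Percent suppression on day 6 PI was calculated versus untreated infected controls, with Welch-corrected unpaired t test.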

[10] = Cmax in BALB/c mouse at 3 mg/kg, po; type: ADME, organism-based; parameters: route oral, dose 3 mg/kg; details: in vivo
Outline: (§5)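 Single oral dose in mice, formulated in 0.5% aqueous HEC; doses of 3, 10 or 50 mg/kg. The parent 4(1H)-quinolone was quantified in plasma over time after dosing, with a lower limit of quantification of 1 nM. PK parameters were derived from the plasma concentration profiles.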

[11] = Cmax in BALB/c mouse at 10 mg/kg, po; type: ADME, organism-based; parameters: route oral, dose 10 mg/kg; details: in vivo; outline: as §5
[12] = Tmax in BALB/c mouse at 3 mg/kg, po; type: ADME, organism-based; details: in vivo; outline: as §5
[13] = Tmax in BALB/c mouse at 10 mg/kg, po; type: ADME, organism-based; details: in vivo; outline: as §5
[14] = AUC (0 to 24 hrs) in BALB/c mouse at 3 mg/kg, po; type: ADME, organism-based; parameters: time < 24 hr, route oral, dose 3 mg/kg; details: in vivo; outline: as §5
[15] = AUC (0 to 24 hrs) in BALB/c mouse at 10 mg/kg, po; type: ADME, organism-based; parameters: time < 24 hr, route oral, dose 10 mg/kg; details: in vivo; outline: as §5
[16] = Volume of distribution in BALB/c mouse at 3 mg/kg, po; type: ADME, organism-based; details: in vivo; outline: as §5
[17] = Volume of distribution in BALB/c mouse at 10 mg/kg, po; type: ADME, organism-based; details: in vivo; outline: as §5
[18] = Clearance in BALB/c mouse at 3 mg/kg, po; type: ADME, organism-based; details: in vivo; outline: as §5
[19] = Clearance in BALB/c mouse at 10 mg/kg, po; type: ADME, organism-based; details: in vivo; outline: as §5
[20] = Apparent half life in BALB/c mouse at 3 mg/kg, po; type: ADME, organism-based; details: in vivo, read-out: t1/2(app) (converted); outline: as §5
[21] = Apparent half life in BALB/c mouse at 10 mg/kg, po; type: ADME, organism-based; details: in vivo, read-out: t1/2(app) (converted); outline: as §5
Plasmodium berghei [22] = assay: as §2, with “at 3” for “at 10”, “administered as single dose on” for “administered once daily starting from day”, “3 days” for “3 to 5”, “measured on” for “measured at”; type: functional; details: time 3 day; outline: as §4
Plasmodium berghei [23] = assay: as §2, with “at 1” for “at 10”, “administered as single dose on” for “administered once daily starting from day”, “3 days” for “3 to 5”, “measured on” for “measured at”; type: functional; details: time 3 day; outline: as §4
Plasmodium berghei [24] = assay: as §2, with “at 0.3” for “at 10”, “administered as single dose on” for “administered once daily starting from day”, “3 days” for “3 to 5”, “measured on” for “measured at”; type: functional; details: time 3 day; outline: as §4
Plasmodium berghei [25] = assay: as §2, with “at 0.1” for “at 10”, “administered as single dose on” for “administered once daily starting from day”, “3 days” for “3 to 5”, “measured on” for “measured at”; type: functional; details: time 3 day; outline: as §4
Plasmodium berghei [26] = assay: as §2, with “at 0.03” for “at 10”, “administered as single dose on” for “administered once daily starting from day”, “3 days” for “3 to 5”, “measured on” for “measured at”; type: functional; details: time 3 day; outline: as §4
Plasmodium berghei [27] = assay: as §2, with “at 0.01” for “at 10”, “administered as single dose on” for “administered once daily starting from day”, “3 days” for “3 to 5”, “measured on” for “measured at”; type: functional; details: time 3 day; outline: as §4
Plasmodium berghei [28] = assay: In vivo antimalarial activity against blood stage Plasmodium berghei transfected with GFP infected in BALB/c mouse assessed as supression of parasitemia at 1 mg/kg, po administered as single dose on 3 days post infection and measured on day 13 by Giemsa staining based flow cytometric analysis relative to control; type: functional; details: time 10 day
Outline: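 Female BALB/c mice, five per group, were infected with P. berghei-GFP-infected erythrocytes intraperitoneally. Each received a single oral dose of 1 mg/kg in 0.5% aqueous HEC on day 3 PI. Tail-blood parasitemia was followed by flow cytometry and Giemsa smears at 3-day intervals through day 30. Suppression on day 13 PI was calculated relative to untreated infected controls.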

[29] = Toxicity in BALB/c mouse infected with blood stage Plasmodium berghei assessed as death at 1 mg/kg, po administered as single dose starting from day 3 post infection and measured on day 13; type: organism-based; details: in vivo, 240 h, time 10 day
Outline: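 Female BALB/c mice (4–6 weeks, about 18 g), five per group, infected intraperitoneally with P. berghei (GFP)-parasitized erythrocytes. Given one oral dose on day 3 PI in 0.5% aqueous HEC, freshly solubilized about 1 min before dosing. Tail-vein parasitemia read by flow cytometry and Giemsa smears every third day through day 30. Untreated animals served as controls.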

## CNCCCOC(=O)OCOc1c(-c2ccccc2C)c(C)nc2cc(OC)c(Cl)cc12.Cl
Plasmodium falciparum [1]
  EC50: 269 nM
Plasmodium falciparum [2]
  EC50: 170 nM
[3]
  solubility: > 100 µM
[4]
  solubility: > 20000 µM
Plasmodium berghei [5]
  Activity: 52%
Plasmodium berghei [6]
  Activity: 72%
[7]
  Activity: Non-Toxic

## CCN(CC)C(=O)Oc1c(-c2ccccc2C)c(C)nc2cc(OC)c(Cl)cc12
Plasmodium falciparum [1]
  EC50: > 2290 nM
Plasmodium falciparum [2]
  EC50: > 3550 nM
[8]
  solubility: < 1 µM

## COc1cc2[nH]c(C)c(-c3ccc(Oc4ccc(OC(F)(F)F)cc4)cc3F)c(=O)c2cc1Cl
Plasmodium berghei [9]; time 3 day
  Activity: <1%
Plasmodium berghei [9]; time 3.0 day
  Activity: inactive
[10]
  Cmax: 310 nM
[11]
  Cmax: 460 nM
[12]
  Tmax: 4 h
[13]
  Tmax: 8 h
[14]
  AUC: 228 µmol·min/L
[15]
  AUC: 580 µmol·min/L
[16]
  Vd: 19.6 L/kg
[17]
  Vd: 44 L/kg
[18]
  clearance: 26.6 mL/min/kg
[19]
  clearance: 34.9 mL/min/kg
[20]
  half-life: 8.5 h
[21]
  half-life: 14.5 h

## CNCCOC(=O)OCOc1c(-c2ccccc2C)c(C)nc2cc(OC)c(Cl)cc12.Cl
Plasmodium falciparum [1]
  EC50: 219 nM
Plasmodium falciparum [2]
  EC50: 107 nM
[3]
  solubility: > 100 µM
[4]
  solubility: > 21000 µM
Plasmodium berghei [5]
  Activity: 71%
Plasmodium berghei [6]
  Activity: 46%

## CNCCCOC(=O)OCOc1c(-c2ccc(Oc3ccc(OC(F)(F)F)cc3)cc2F)c(C)nc2cc(OC)c(Cl)cc12.Cl
[4]
  solubility: > 5500 µM
Plasmodium berghei [9]; time 3 day
  Activity: >99%
Plasmodium berghei [22]
  Activity: >99%
Plasmodium berghei [23]
  Activity: 97%
Plasmodium berghei [24]
  Activity: 57%
Plasmodium berghei [25]
  Activity: <1%
Plasmodium berghei [26]
  Activity: <1%
Plasmodium berghei [27]
  Activity: <1%
Plasmodium berghei [28]
  Activity: 90%
[14]
  AUC: 4818 µmol·min/L
[15]
  AUC: 10269 µmol·min/L
[18]
  clearance: 0.9 mL/min/kg
[19]
  clearance: 1.4 mL/min/kg
[29]
  Activity: Non-Toxic

## CN1CCCOC1=O
Plasmodium falciparum [1]
  EC50: > 8320 nM

## COc1cc2nc(C)c(-c3ccccc3C)c(OC(=O)N3CCCC3)c2cc1Cl
Plasmodium falciparum [1]
  EC50: > 2290 nM
Plasmodium falciparum [2]
  EC50: > 3550 nM

## CCOC(=O)Oc1c(-c2ccccc2C)c(C)nc2cc(OC)c(Cl)cc12
Plasmodium falciparum [1]
  EC50: 170 nM
Plasmodium falciparum [2]
  EC50: 126 nM
[8]
  solubility: < 1 µM

## NC(=O)N1c2ccccc2C=Cc2ccccc21 [CARBAMAZEPINE]
[8]
  solubility: 95 µM (≈ 22.4 µg/mL)
[3]
  solubility: 100 µM (≈ 23.6 µg/mL)
